Experimental data collected from several papers.
Compare with care: the assays were run in different laboratories.
RET V804M: Proto-oncogene tyrosine-protein kinase receptor Ret (RET, Homo sapiens, UniProt P07949, V804M)
RET M918T: Proto-oncogene tyrosine-protein kinase receptor Ret (RET, Homo sapiens, UniProt P07949, M918T)
RET V804L: Proto-oncogene tyrosine-protein kinase receptor Ret (RET, Homo sapiens, UniProt P07949, V804L)
RET: Proto-oncogene tyrosine-protein kinase receptor Ret (RET, Homo sapiens, UniProt P07949)

SMILES | target | assay | setting | remaining binding
O=C(NCCCN1CCOCC1)c1ccc(Nc2ncc(Cl)c(-c3ccc(Cl)s3)n2)cc1 | RET V804M | binding, competition with immobilised ligand | 1 µM | 15%
COc1cc(-c2cn(C3CCc4ccccc4N(CC(F)(F)F)C3=O)nn2)ccc1-n1ccc(C)n1 (stereo not shown) | RET M918T | cell-free assay, competition with immobilised ligand | 1 µM | 100%
CN(C)c1nccc(-c2cnc3ncccn23)n1 | RET V804M | binding | 1 µM | 93%
Cc1nc(Cc2cccc(C(F)(F)F)c2)sc1-c1ccc(C(N)=O)nc1 | RET V804L | cell-free assay, competition with immobilised ligand | 1 µM | 86%
c1cnn2ncc(-c3ccnc(N4CCC45COC5)n3)c2c1 | RET | binding | 1 µM | 97%
COc1cnc(Nc2cccc(S(N)(=O)=O)c2)nc1N1CCN(c2ccccc2)CC1 | RET V804M | binding, competition with immobilised ligand | 1 µM | 67%
C[C@@H](c1ccc(-n2cnc3c(N)ncnc32)cc1)N1CCc2nn(C)c(Cc3ccccc3)c2C1=O | RET V804M | binding, competition with immobilised ligand | 0.1 µM | 80%
Cc1nccc(COC(=O)N2C[C@@H]3[C@@H](CNC(=O)c4ccc5[nH]nnc5c4)[C@@H]3C2)n1 | RET M918T | cell-free assay, competition with immobilised ligand | 1 µM | 100%
N#Cc1ccccc1CSc1nnc2c(n1)[nH]c1ccccc12 | RET | binding, competition with immobilised ligand | 10 µM | 89%
O=C(c1ccc(Nc2ncc(Cl)c(-c3ccc(Cl)s3)n2)cc1)N1CCC(N2CCCC2)CC1 | RET | binding, competition with immobilised ligand | 1 µM | 15%
N[C@@H]1CCN(c2nccc(-c3cnn4ncccc34)n2)C1 | RET | binding | 1 µM | 100%
CN1CCN(c2ccc(Nc3nccc(-c4ccccc4)n3)cc2C(F)(F)F)CC1 | RET M918T | binding | 10 µM | 27%
CC(C)CC(=O)N1CCc2nc(-c3ccc(Br)cc3)nc(N(C)Cc3ccccc3)c2C1 | RET V804M | cell-free assay, competition with immobilised ligand | 0.1 µM | 82%
O=C(NCCCN1CCOCC1)c1ccc(Nc2nccc(-c3cc4ccccc4s3)n2)cc1 | RET V804L | binding, competition with immobilised ligand | 1 µM | 100%
CCc1ccccc1C(=O)Nc1n[nH]c2c(C)c(F)c(C3C(C#N)=C(C)N(C)C(C)=C3C#N)cc12 | RET V804L | cell-free assay, competition with immobilised ligand | 1 µM | 25%
O=C(c1ccc(Nc2nccc(-c3cc4ccccc4s3)n2)cc1)N1CCC(N2CCCC2)CC1 | RET | binding, competition with immobilised ligand | 1 µM | 85%
C[C@@H]1CCN(c2nccc(-c3cnn4ncccc34)n2)C1 | RET | binding | 1 µM | 70%
O=C(Nc1c[nH]nc1C(=O)NC1CCNCC1)c1cc(F)cc(F)c1 | RET V804L | binding, competition with immobilised ligand | 1 µM | 100%
CC(C)(C)c1ccc(-c2nc(CBr)nn2-c2cccc(O)c2)cc1 | RET | cell-free assay, competition with immobilised ligand | 10 µM | 93%

SMILES | target | assay | setting | remaining binding
CS(=O)(=O)NCC[C@H](NC(=O)c1cncc2c1cnn2-c1ccc(F)cc1)c1ccnc(S(C)(=O)=O)c1 | RET | cell-free assay, competition with immobilised ligand | 1 µM | 91%
c1cncc(-c2cccc(Nc3nccc(NC4CCCCC4)n3)c2)c1 | RET M918T | binding, competition with immobilised ligand | 10 µM | 2.1%
Cc1cnc(Nc2ccc(C(=O)N3CCC(N4CCCC4)CC3)cc2)nc1-c1cc2ccccc2s1 | RET | binding, competition with immobilised ligand | 1 µM | 12%
C[C@@H]1CN(c2ccc3ncc(-c4ccc5[nH]nc(C6CC6)c5c4)n3n2)C[C@H](C)O1 | RET | binding, competition with immobilised ligand | 50 nM | 88%
CN(CCCC(F)(F)F)c1nccc(-c2cnn3ncccc23)n1 | RET | binding | 1 µM | 86%
O=C(c1ccc(Nc2ncc(Cl)c(-c3cc4ccccc4s3)n2)cc1)N1CCC(N2CCCC2)CC1 | RET | binding, competition with immobilised ligand | 1 µM | 25%
O=C(NCC1CCOCC1)c1n[nH]cc1NC(=O)c1c(F)cccc1F | RET V804M | binding, competition with immobilised ligand | 1 µM | 90%
CC1CCCN1c1nccc(-c2cnn3ncccc23)n1 (stereo not shown) | RET | binding | 1 µM | 100%
CN(C)C(=O)Cn1cc(-c2nc([C@@](C)(c3ccc(-c4cnc(N)nc4)cc3)C3CC3)no2)cn1 | RET V804L | cell-free assay, competition with immobilised ligand | 1 µM | 93%
Nc1ncc2c(n1)-c1c([nH]c3ccc(C#CC4CC4)cc13)CCCC2 | RET V804L | binding, competition with immobilised ligand | 1 µM | 96%
CNC(=O)[C@@H]1CC[C@@H](n2c(-c3ccc4cnccc4c3)nc3ccc(C(=O)NCc4cccc(C(N)=O)c4)cc32)C1 | RET V804L | binding, competition with immobilised ligand | 1 µM | 94%
C=CC(=O)N1CCC(C(=O)NCC(=O)N2CCN(c3nc(-c4cnc(N)nc4C(F)F)nc(N4CCOCC4)n3)CC2)CC1 | RET | binding, competition with immobilised ligand | 1 µM | 94%
COc1cnc(Nc2cccc(S(N)(=O)=O)c2)nc1N1CCN(c2ccccc2)C(=O)C1 | RET V804L | binding, competition with immobilised ligand | 1 µM | 98%
CN1CCN(c2ccc(Nc3nccc(-c4cccc([N+](=O)[O-])c4)n3)cc2C(F)(F)F)CC1 | RET V804M | binding | 10 µM | 49%
F[C@@H]1CCN(c2nccc(-c3cnn4ncccc34)n2)C1 | RET M918T | binding | 1 µM | 100%
O=C(N[C@H]1CCCCC/C=C\C2C[C@@]2(C(=O)O)NC(=O)[C@@H]2C[C@@H](Oc3ccncc3)CN2C1=O)OC1CCCC1 (stereo partly shown) | RET | binding, competition with immobilised ligand | 1 µM | 94%
CCN1CCN(Cc2ccc(C(=O)Nc3ccc(C)c(Oc4ccc5c(c4)CC(=O)N5)c3)cc2C(F)(F)F)CC1 | RET | binding, competition with immobilised ligand | 1 µM | 14%
COc1ncc2cc3ccccc3nc2c1C#N | RET M918T | cell-free assay, competition with immobilised ligand | 5 µM | 96%
